Assay results from ChEMBL document CHEMBL2331481, “Chemotherapy of leishmaniasis part X: synthesis and bioevaluation of novel terpenyl heterocycles” (Bioorg Med Chem Lett, 2013).

Columns and labels:
Leishmania donovani [1] = experiment: Antileishmanial activity against Leishmania donovani amastigote infected in mouse J774A.1 cells after 72 hrs by luciferase reporter gene assay; assay type: functional, organism-based; settings: J774.A1, 72 h
In short: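 Macrophages seeded at 4×10^4 cells/well in RPMI-1640 + 10% FCS, 37 °C CO2, 24 h; then infected with stationary-phase luciferase-expressing promastigotes (4×10^5/well), which transform to amastigotes. Compounds at 2-fold dilutions, 7 points from 40 µM, 72 h. Read-out: luminescence after Steady Glo in PBS. IC50 by nonlinear regression of concentration-response, four-parameter Hill equation.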

Leishmania donovani [2] = experiment: Leishmanicidal activity against Leishmania donovani MHOM/IN/80/Dd8 infected in golden hamster at 50 mg/kg, ip for 5 consecutive days measured on day 7 of last drug administration by Giemsa staining method; assay type: functional; settings: MHOM/IN/80/Dd8, ip, 168 h, route intraperitoneal
In short: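 Inbred hamsters of either sex, 40-45 g, infected intracardially with 1×10^7 amastigotes; infection establishes in 15-20 days. Only animals with +1 infection (5-15 amastigotes/100 spleen nuclei) on pre-treatment spleen biopsy were used, randomized by parasite burden, 5-6 per group. i.p. dosing began 2 days after biopsy. Giemsa amastigote counts; PI = 100 − [ANAT×100/(INAT×TIUC)].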

[3] = Selectivity index, ratio of CC50 for human KB cells to IC50 for Leishmania donovani amastigote infected in mouse J774A.1 cells; assay type: functional
In short: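 SI computed as CC50 in KB cells (MTT, 72 h) divided by IC50 against amastigotes in luciferase-reporter infected J774A.1 macrophages (72 h).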

[4] = Cytotoxicity against human KB cells after 72 hrs by MTT assay; assay type: cell-based
In short: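 Exponentially growing cells at 1×10^5/well, 72 h at 37 °C, humidified CO2, with compounds at 3-fold dilutions, 7 points from 400 µM. Compounds dissolved in DMSO, diluted in complete medium. DMSO vehicle wells; podophyllotoxin reference. MTT (5 mg/ml in PBS) 2 h at 37 °C, formazan dissolved in DMSO, absorbance 544 nm. CC50 is the concentration giving 50% viability loss versus medium-only cells, estimated per Huber and Koella.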

Row | IC50 (Leishmania donovani [1]) | Compound | also measured
1 | > 40 µM | CC1=C(/C=C/C2=NN(c3ccccc3)C(c3cccc(Cl)c3)C2)C(C)(C)CCC1 (stereo not drawn) | 
2 | 16.9 µM | CC1=C(/C=C/C2=NN(c3ccccc3)C(c3cccc([N+](=O)[O-])c3)C2)C(C)(C)CCC1 (stereo not drawn) | inhibition in vivo at 50 mg/kg (Leishmania donovani [2]): 7.13%; Ratio CC50/IC50 [3]: 16.48; CC50 at 72 h [4]: 279 µM
3 | > 20 µM | CC1=C(/C=C/C2=NN(c3ccccc3)C(c3ccccc3[N+](=O)[O-])C2)C(C)(C)CCC1 (stereo not drawn) | 
4 | > 20 µM | CC1=C(/C=C/C2=NN(c3ccccc3)C(c3ccccc3Cl)C2)C(C)(C)CCC1 (stereo not drawn) | 
5 | > 20 µM | COc1ccc(C2CC(/C=C/C3C(C)=CCCC3(C)C)=NN2c2ccccc2)cc1OC (stereo not drawn) | 
6 | 7.49 µM | COc1ccc(C2CC(/C=C/C3=C(C)CCCC3(C)C)=NN2c2ccccc2)cc1OC (stereo not drawn) | inhibition in vivo at 50 mg/kg (Leishmania donovani [2]): 80.8%; Ratio CC50/IC50 [3]: 29.46; CC50 at 72 h [4]: 221 µM
7 | > 40 µM | COc1cc(-c2cc(/C=C/C3C(C)=CCCC3(C)C)nn2-c2ccccc2)cc(OC)c1OC (stereo not drawn) | 
8 | > 20 µM | CC1=CCCC(C)(C)C1/C=C/C1=NN(c2ccccc2)C(c2ccccc2[N+](=O)[O-])C1 (stereo not drawn) | 
9 | > 20 µM | COc1cc(C2CC(/C=C/C3C(C)=CCCC3(C)C)=NN2c2ccccc2)cc(OC)c1OC (stereo not drawn) | 
10 | > 40 µM | CC1=C(/C=C/C2=NN(c3ccccc3)C(c3ccc(OCc4ccccc4)cc3)C2)C(C)(C)CCC1 (stereo not drawn) | 
11 | > 40 µM | CC1=C(/C=C/C2=NN(c3ccccc3)C(c3ccc(F)cc3)C2)C(C)(C)CCC1 (stereo not drawn) | 
12 | > 40 µM | CC1=CCCC(C)(C)C1/C=C/c1cc(-c2ccc(F)cc2)n(-c2ccccc2)n1 (stereo not drawn) | 
13 | > 40 µM | CC1=CCCC(C)(C)C1/C=C/c1cc(-c2ccccc2[N+](=O)[O-])n(-c2ccccc2)n1 (stereo not drawn) | 
14 | > 20 µM | COc1cc(C2CC(/C=C/C3=C(C)CCCC3(C)C)=NN2c2ccccc2)cc(OC)c1OC (stereo not drawn) | 
15 | > 40 µM | CC1=C(/C=C/C2=NN(c3ccccc3)C(c3ccc([N+](=O)[O-])cc3)C2)C(C)(C)CCC1 (stereo not drawn) | 
16 | > 40 µM | CC1=CCCC(C)(C)C1/C=C/c1cc(-c2ccc([N+](=O)[O-])cc2)n(-c2ccccc2)n1 (stereo not drawn) | 
17 | > 20 µM | CC1=C(/C=C/C2=NN(c3ccccc3)C(c3ccc(Cl)cc3)C2)C(C)(C)CCC1 (stereo not drawn) | 
18 | > 20 µM | COc1ccc(-c2cc(/C=C/C3C(C)=CCCC3(C)C)nn2-c2ccccc2)cc1OC (stereo not drawn) | 
19 |  | CCCCCCCCCCCCCCCCOP(=O)([O-])OCC[N+](C)(C)C [MILTEFOSINE] | inhibition in vivo at 50 mg/kg (Leishmania donovani [2]): 95.3%; Ratio CC50/IC50 [3]: 0.26
20 | > 40 µM | CC1=CCCC(C)(C)C1/C=C/C1=NN(c2ccccc2)C(c2ccc(F)cc2)C1 (stereo not drawn) | 
21 | > 40 µM | CC1=CCCC(C)(C)C1/C=C/C1=NN(c2ccccc2)C(c2ccc([N+](=O)[O-])cc2)C1 (stereo not drawn) | 
